Two compounds from ChEMBL document CHEMBL2429849, “Substrate-based fragment identification for the development of selective, nonpeptidic inhibitors of striatal-enriched protein tyrosine phosphatase” (J Med Chem, 2013) can be followed below.

Test [1] addresses T1, Tyrosine-protein phosphatase non-receptor type 5 (Homo sapiens, UniProt P54829).
T1 sequence (P54829 whole entry): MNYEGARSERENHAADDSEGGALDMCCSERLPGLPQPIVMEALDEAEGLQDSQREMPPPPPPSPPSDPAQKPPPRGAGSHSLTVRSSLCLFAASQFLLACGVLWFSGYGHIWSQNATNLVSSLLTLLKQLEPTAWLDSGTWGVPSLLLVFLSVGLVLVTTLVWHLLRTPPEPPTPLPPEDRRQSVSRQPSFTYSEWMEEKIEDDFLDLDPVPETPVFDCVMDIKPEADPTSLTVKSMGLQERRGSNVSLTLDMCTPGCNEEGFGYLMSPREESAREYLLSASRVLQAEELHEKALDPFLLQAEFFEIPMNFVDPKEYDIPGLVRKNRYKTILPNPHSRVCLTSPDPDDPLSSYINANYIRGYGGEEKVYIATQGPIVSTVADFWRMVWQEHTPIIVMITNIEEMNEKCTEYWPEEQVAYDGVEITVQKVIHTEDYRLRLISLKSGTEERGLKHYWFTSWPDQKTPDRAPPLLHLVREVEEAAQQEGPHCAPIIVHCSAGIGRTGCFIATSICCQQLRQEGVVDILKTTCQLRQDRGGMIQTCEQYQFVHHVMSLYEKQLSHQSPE
As to the kind of experiment: Inhibition of human STEP using pNPP as substrate after 5 mins by spectrophotometric plate reader analysis.

Test [2] concerns the target T2, Receptor-type tyrosine-protein phosphatase C (Homo sapiens, UniProt P08575).
T2 sequence (P08575 whole entry): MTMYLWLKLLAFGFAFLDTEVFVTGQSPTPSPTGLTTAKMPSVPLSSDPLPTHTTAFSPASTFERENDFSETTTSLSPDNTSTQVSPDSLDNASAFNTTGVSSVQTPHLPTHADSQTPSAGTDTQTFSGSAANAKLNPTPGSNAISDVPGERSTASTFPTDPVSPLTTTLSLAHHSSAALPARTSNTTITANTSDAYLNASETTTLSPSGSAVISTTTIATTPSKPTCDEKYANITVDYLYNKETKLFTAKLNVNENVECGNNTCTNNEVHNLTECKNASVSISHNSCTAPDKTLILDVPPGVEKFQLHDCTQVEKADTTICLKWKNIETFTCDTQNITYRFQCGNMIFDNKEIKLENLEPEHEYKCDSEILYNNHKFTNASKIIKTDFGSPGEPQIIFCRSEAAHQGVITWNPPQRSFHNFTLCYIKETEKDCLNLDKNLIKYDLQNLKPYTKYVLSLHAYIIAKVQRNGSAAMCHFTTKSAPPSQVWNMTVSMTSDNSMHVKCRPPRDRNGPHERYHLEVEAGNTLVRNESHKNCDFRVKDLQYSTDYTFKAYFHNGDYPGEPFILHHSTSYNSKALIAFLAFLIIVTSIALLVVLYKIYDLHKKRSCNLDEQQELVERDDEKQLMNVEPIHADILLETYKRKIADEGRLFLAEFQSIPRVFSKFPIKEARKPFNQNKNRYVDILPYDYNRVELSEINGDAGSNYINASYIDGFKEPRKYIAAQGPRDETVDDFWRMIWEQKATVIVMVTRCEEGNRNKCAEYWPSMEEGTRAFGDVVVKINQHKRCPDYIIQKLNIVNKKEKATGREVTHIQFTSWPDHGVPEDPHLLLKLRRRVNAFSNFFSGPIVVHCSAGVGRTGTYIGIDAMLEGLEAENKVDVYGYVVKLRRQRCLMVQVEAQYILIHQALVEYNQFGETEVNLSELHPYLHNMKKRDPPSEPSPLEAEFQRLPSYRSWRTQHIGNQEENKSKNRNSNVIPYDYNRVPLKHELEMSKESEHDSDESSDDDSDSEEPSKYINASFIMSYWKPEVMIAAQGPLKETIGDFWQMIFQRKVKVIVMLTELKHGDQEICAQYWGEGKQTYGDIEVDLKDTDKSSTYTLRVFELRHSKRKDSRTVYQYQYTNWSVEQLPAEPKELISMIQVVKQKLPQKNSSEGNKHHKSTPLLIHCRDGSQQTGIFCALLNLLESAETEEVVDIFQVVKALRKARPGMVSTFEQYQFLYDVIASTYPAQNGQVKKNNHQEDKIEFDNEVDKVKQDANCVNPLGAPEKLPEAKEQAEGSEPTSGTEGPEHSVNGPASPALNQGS
In words: Inhibition of human CD45 using pNPP as substrate after 5 mins by spectrophotometric plate reader analysis. The gist of the method: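 Enzyme preincubated 5 min at 27 °C with serially diluted inhibitor (from DMSO) in imidazole/NaCl buffer pH 7.0 with 0.01% Triton X-100 and 5 mM DTT. Started with pNPP (500 μM in assay) and read at 405 nm for 20 min. The pNPP KM was measured for each enzyme. Ki from nonlinear regression of substrate–velocity curves at several inhibitor levels; at least duplicate.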

Test [3] is filed under the species Homo sapiens. As to the kind of experiment: Selectivity ratio of Ki for human TC-PTP to Ki for human STEP. The gist of the method: (§1)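 STEP, CD45, LAR and TC-PTP used pNPP (500 μM) in imidazole/NaCl pH 7.0 with Triton X-100, read at 405 nm for 20 min. MKP5 used DiFMUP in Tris-HCl pH 8.0. The enzyme's own pNPP KM was used in analysis; ratio of the Ki values.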

The species entered for test [4] is Homo sapiens. In words: Selectivity ratio of Ki for human CD45 to Ki for human STEP. The gist of the method:
as §1

Test [5] addresses T3, Tyrosine-protein phosphatase non-receptor type 5 (Rattus norvegicus) (UniProt P35234).
T3 sequence (whole entry): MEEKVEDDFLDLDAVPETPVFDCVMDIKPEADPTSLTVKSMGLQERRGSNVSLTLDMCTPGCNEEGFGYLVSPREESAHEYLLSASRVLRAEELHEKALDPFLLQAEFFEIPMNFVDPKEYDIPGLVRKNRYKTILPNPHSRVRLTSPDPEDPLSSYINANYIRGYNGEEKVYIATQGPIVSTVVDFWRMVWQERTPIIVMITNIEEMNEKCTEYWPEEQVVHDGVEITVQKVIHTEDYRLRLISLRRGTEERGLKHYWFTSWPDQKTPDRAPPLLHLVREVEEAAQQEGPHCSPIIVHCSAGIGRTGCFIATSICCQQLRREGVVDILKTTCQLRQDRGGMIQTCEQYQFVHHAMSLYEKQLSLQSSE
As to the kind of experiment: Inhibition of STEP in Sprague-Dawley rat embryo primary cortical neurons assessed as phosphorylation of Pyk2 at 0.1 to 10 uM after 1 hr by Western blot analysis. The following applies: Cerebral cortex neuron. An outline of the steps:
(§2)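 E18 rat cortical neurons were trypsin-dissociated and plated on poly-D-lysine in Neurobasal with 2% B27, then grown 18–21 days at 37 °C. Compound was added at final 0, 0.1, 1 or 10 μM (0.1% DMSO) for 1 h at 37 °C. Cells were lysed in RIPA with protease/phosphatase inhibitors and protein measured by BCA. Phospho and total proteins were blotted by SDS-PAGE, with antibodies overnight at 4 °C and chemiluminescent detection.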
A general note: In western blotting, separated proteins are transferred to a membrane and probed.

Test [6] concerns the target T3, Tyrosine-protein phosphatase non-receptor type 5 (Rattus norvegicus). As to the kind of experiment: Inhibition of STEP in Sprague-Dawley rat embryo primary cortical neurons assessed as phosphorylation of ERK1/2 at 0.1 to 10 uM after 1 hr by Western blot analysis. Conditions: Cerebral cortex neuron. The gist of the method:
as §2

Calls of active or inactive are those of the source. The rule behind the calls is not given here.

With `O=P(O)(O)[C@H](O)c1ccc(-c2cccc([C@H](O)c3ccc(Cl)c(Cl)c3)c2)cc1`, the results for the Ki in test [1] and in test [2] were 7.8 µM and 270 µM, respectively. The values for the Ratio Ki in the test listed under Homo sapiens [3] and in the test listed under Homo sapiens [4] were 22 and 35, respectively. Further, the inhibition entry in test [5] and in test [6] was “Active” in each case.

As to `O=P(O)(O)[C@H](O)c1ccc(-c2cccc([C@@H](O)c3ccc(Cl)c(Cl)c3)c2)cc1`, the inhibition constant (Ki) (in general, a dissociation constant, usually derived from enzyme kinetics or from competition with a known ligand) was 8.9 µM in test [1] and 340 µM in test [2]. Further, the Ratio Ki in the test filed under Homo sapiens [3] worked out at 18; in the test filed under Homo sapiens [4], 38. The inhibition result in test [5] and in test [6] was “Active” throughout.
